Measurements reported in ChEMBL document CHEMBL1765072, “Inhibition of amyloidogenesis by nonsteroidal anti-inflammatory drugs and their hybrid nitrates” (J Med Chem, 2011).
Active and inactive are the calls of the source. The rule behind the calls is not given here.

Tests used:
[1] = Cytotoxicity against mouse RAW264.7 cells assessed as cell viability at 10 uM after 24 hrs by MTT assay relative to control; format: cell-based; conditions: read-out: Activity
In short: (§1)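 RAW 264.7 cells given 0.5 mg/ml MTT in medium for 4 h, washed with PBS; formazan dissolved in DMSO, shaken 30 min, absorbance read at 570 nm against a 630 nm reference. Viability expressed relative to DMSO control.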

N2a [2] = assay: Antiamyloidogenic activity in mouse N2A cells transfected with human APP Swedish mutant assessed as amyloid beta (1 to 42) level at 1 uM after 24 hrs by ELISA relative to control
RAW264.7 [3] = assay: Antiinflammatory activity against mouse RAW264.7 cells assessed as LPS-induced nitrate production at 10 uM treated 30 mins before LPS challenge measured after 24 hrs by Griess reagent method relative to control
[4] = Cytotoxicity against mouse RAW264.7 cells assessed as cell viability at 100 uM after 24 hrs by MTT assay relative to control; format: cell-based; conditions: read-out: Activity; in short: as §1
RAW264.7 [5] = assay: Antiinflammatory activity against mouse RAW264.7 cells assessed as LPS-induced nitrate production at 100 uM treated 30 mins before LPS challenge measured after 24 hrs by Griess reagent method relative to control
N2a (Mus musculus) = assay: Cytotoxicity against mouse N2a/APPsw cells assessed as cell viability at 1 uM after 24 hrs by MTT assay relative to control
N2a [6] = assay: Antiamyloidogenic activity in mouse N2A cells transfected with human APP Swedish mutant assessed as increase of amyloid beta (1 to 42) level at 100 uM after 24 hrs by ELISA; format: functional, cell-based
N2a [7] = assay: Antiamyloidogenic activity in mouse N2A cells transfected with human APP Swedish mutant assessed as increase of amyloid beta (1 to 42)/(1 to 40) ratio at 100 uM after 24 hrs by ELISA; format: functional, cell-based
N2a [8] = assay: Antiamyloidogenic activity in mouse N2A cells transfected with human APP Swedish mutant assessed as increase of amyloid beta (1 to 40) level at 100 uM after 24 hrs by ELISA; format: functional, cell-based
N2a [9] = assay: Antiamyloidogenic activity in mouse N2A cells transfected with human APP Swedish mutant assessed as reduction of amyloid beta (1 to 42) level at 10 uM after 24 hrs by ELISA; format: functional, cell-based
In short: (§2)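 N2a/APPsw cells (25 × 10⁴/well, plated 24 h prior) washed with PBS and treated with drug in DMEM with 0.2 % FBS for 24 h. Supernatant got NaN₃ (0.01 % final) and protease inhibitors, was centrifuged, and Aβ1–42 was measured by human sandwich ELISA. Values normalized to DMSO vehicle; mean and s.e.m., at least 4 experiments on separate passages.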

N2a [10] = assay: Antiamyloidogenic activity in mouse N2A cells transfected with human APP Swedish mutant assessed as increase of amyloid beta (1 to 37) level at 10 uM after 24 hrs by ELISA; format: functional, cell-based; conditions: in the assay text read “immunoprecipitation MALDI-TOF” for “ELISA”
In short: (§3)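 N2a cells stably expressing Swedish-mutant human APP, 1 × 10⁶ cells/well, drug-treated 24 h in DMEM with 0.2 % FBS without G418. Conditioned media got NaN₃, protease inhibitors and a ~1 ng/mL Aβ1–43 internal standard, then biotinylated 4G8/6E10 immunoprecipitation and linear-positive MALDI-TOF. Peak heights were normalized to Aβ1–43, then to DMSO control.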

N2a [11] = assay: Antiamyloidogenic activity in mouse N2A cells transfected with human APP Swedish mutant assessed as increase of amyloid beta (1 to 38) level at 10 uM after 24 hrs by ELISA; format: functional, cell-based; conditions: in the assay text read “immunoprecipitation MALDI-TOF” for “ELISA”; in short: as §3
N2a [12] = assay: Antiamyloidogenic activity in mouse N2A cells assessed as degradation of amyloid beta (1 to 42) level at 100 uM treated 24 hrs before amyloid beta (1 to 42) challenge measured after 8 hrs by MALDI/TOF analysis; format: functional, cell-based
In short: (§4)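 Wild-type N2a cells were plated at 100 × 10⁴ cells/well, PBS-washed, and drug-treated in DMEM with 0.2 % FBS. Conditioned medium was collected after 24 h per the legend (18 h per the methods), given NaN₃, spun at 10,000 g, added to an Aβ1–40 + Aβ1–42 mixture, and incubated 8 h at 37 °C. Samples were then given protease inhibitors, spiked with Aβ1–43, and analysed by 4G8/6E10 IP-MALDI-TOF. Values were normalised to cell-free media control; mean and s.d.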

N2a [13] = assay: Antiamyloidogenic activity in mouse N2A cells assessed as degradation of amyloid beta (1 to 40) level at 100 uM treated 24 hrs before amyloid beta (1 to 40) challenge measured after 8 hrs by MALDI/TOF analysis; format: functional, cell-based; in short: as §4
N2a [14] = assay: Antiamyloidogenic activity in mouse N2A cells assessed as reduction of amyloid beta (1 to 42)/(1 to 40) ratio at 100 uM treated 24 hrs before amyloid beta (1 to 42)/(1 to 40) challenge measured after 8 hrs by MALDI/TOF analysis; format: functional, cell-based; in short: as §4
N2a [15] = assay: Antiamyloidogenic activity in mouse N2A cells transfected with human APP Swedish mutant assessed as reduction of amyloid beta (1 to 42) level at 100 uM after 24 hrs by ELISA; format: functional, cell-based
N2a [16] = assay: Antiamyloidogenic activity in mouse N2A cells transfected with human APP Swedish mutant assessed as increase of amyloid beta (1 to 37) level at 100 uM after 24 hrs by ELISA; format: functional, cell-based
N2a [17] = assay: Antiamyloidogenic activity in mouse N2A cells transfected with human APP Swedish mutant assessed as reduction of amyloid beta (1 to 42) level at 0.5 uM after 24 hrs by ELISA; format: functional, cell-based; in short: as §2

Structure (SMILES)	viability at 24 h, 10 µM [1]	level, % of control at 1 µM (N2a [2])	level, % of control at 10 µM (RAW264.7 [3])	viability at 24 h, 1 µM (N2a (Mus musculus))	also measured
C[S+]([O-])c1ccc(/C=C2/C=C(CC(=O)O)c3cc(F)ccc32)cc1 (centres undefined)	104%	95%	91.6%		
O=C(OCCBr)C1(c2ccc(-c3ccc(C(F)(F)F)cc3)c(F)c2)CC1					viability at 24 h, 100 µM [4]: 113%; level, % of control at 100 µM (RAW264.7 [5]): 14.7%
O=C(O)C(O)c1ccc(-c2ccccc2)c(F)c1 (centres undefined)	89.1%	82.5%	59%	101%	
NC(=O)C(F)c1ccc(-c2ccc(F)cc2)c(F)c1 (centres undefined)	90.6%		74.7%	69.1%	
NC(=O)C(F)c1ccc(-c2ccccc2)c(F)c1 (centres undefined)		101%		103%	
O=C(OCCBr)C1(c2ccc(-c3ccc(Cl)c(Cl)c3)c(F)c2)CC1					Activity (N2a [6]): Active; Activity (N2a [7]): Active; viability at 24 h, 100 µM [4]: 114%; Activity (N2a [8]): Active; level, % of control at 100 µM (RAW264.7 [5]): 27.8%
CSc1ccc(/C=C2/C(C)=C(CC(=O)O)c3cc(F)ccc32)cc1 [SULINDAC SULFIDE]		82.6%			
N#CC(F)c1ccc(-c2ccc(F)cc2)c(F)c1 (centres undefined)	84.5%		65.3%	69.4%	
O=C(OCCO[N+](=O)[O-])C1(c2ccc(-c3ccc(Cl)c(Cl)c3)c(F)c2)CC1					viability at 24 h, 100 µM [4]: 135%; level, % of control at 100 µM (RAW264.7 [5]): 40%
CCC(C#N)(CC)c1ccc(-c2ccccc2)c(F)c1		125%		97.3%	
CC1=C(CC(=O)O)c2cc(F)ccc2/C1=C\c1ccc([S+](C)[O-])cc1 (centres undefined)	104%	100%	85.7%		inhibition (N2a [9]): Active; Activity (N2a [10]): Active; Activity (N2a [11]): Active
O=C(OCCO[N+](=O)[O-])C1(c2ccc(-c3ccc(C(F)(F)F)cc3)c(F)c2)CC1					viability at 24 h, 100 µM [4]: 128%; level, % of control at 100 µM (RAW264.7 [5]): 42.8%
CC(C(=O)O)c1ccc(-c2ccccc2)c(F)c1 (centres undefined) [FLURBIPROFEN]		86.6%	80.7%		Activity (N2a [12]): Active; Activity (N2a [13]): Active; Activity (N2a [14]): Active; viability at 24 h, 100 µM [4]: 10.9%; inhibition (N2a [15]): Active; Activity (N2a [16]): Active; level, % of control at 100 µM (RAW264.7 [5]): 69.1%
N#CC(F)c1ccc(-c2ccccc2)c(F)c1 (centres undefined)		65.6%		93.1%	
CC(F)(C(=O)O)c1ccc(-c2ccccc2)c(F)c1 (centres undefined)	99.7%	98.8%	80.8%	101%	
O=C(OCCBr)C1(c2ccc(-c3ccccc3)c(F)c2)CC1					viability at 24 h, 100 µM [4]: 109%; level, % of control at 100 µM (RAW264.7 [5]): 18.9%
O=C(O)C1(c2ccc(-c3ccccc3)c(F)c2)CC1		69.5%		103%	viability at 24 h, 100 µM [4]: 101%; level, % of control at 100 µM (RAW264.7 [5]): 60.7%
NC(=O)C(F)(F)c1ccc(-c2ccc(F)cc2)c(F)c1	98.8%	109%	84.1%	95.9%	

Structure (SMILES)	viability at 24 h, 10 µM [1]	level, % of control at 1 µM (N2a [2])	level, % of control at 10 µM (RAW264.7 [3])	viability at 24 h, 1 µM (N2a (Mus musculus))	also measured
COc1ccc2c(c1)c(CNCCO)c(C)n2C(=O)c1ccc(Cl)cc1	100%	118%	52.5%		
O=C(O)C(O)c1ccc(-c2ccc(F)cc2)c(F)c1 (centres undefined)	102%	106%	76.3%	99.7%	
CCC(C#N)(CC)c1ccc(-c2cccc3ccccc23)c(F)c1	107%	105%	91.3%	91.6%	
CCC(CC)(C(=O)O)c1ccc(-c2ccccc2)c(F)c1		124%		95.5%	
CCNC(=O)CC1=C/C(=C/c2ccc(SC)cc2)c2ccc(F)cc21	104%	95.7%	80.4%		
NC(=O)C(F)(F)c1ccc(-c2ccccc2)c(F)c1	100%	115%	82.2%	102%	
O=C(O)C(F)c1ccc(-c2ccccc2)c(F)c1 (centres undefined)	92.7%	91.8%	81.5%	98.7%	
CSc1ccc(/C=C2/C=C(CC(=O)NCc3ccccc3)c3cc(F)ccc32)cc1	100%	94.5%	58.4%		
O=C(OCCO[N+](=O)[O-])C1(c2ccc(-c3ccccc3)c(F)c2)CC1					viability at 24 h, 100 µM [4]: 113%; inhibition (N2a [17]): Active; level, % of control at 100 µM (RAW264.7 [5]): 47.3%
O=C(O)C1(c2ccc(-c3ccc(Cl)c(Cl)c3)c(F)c2)CC1		125%			viability at 24 h, 100 µM [4]: 19.1%
N#CC(F)(F)c1ccc(-c2ccc(F)cc2)c(F)c1	98.2%	125%	75.7%	98.2%	
O=C(O)C1(c2ccc(-c3ccc(C(F)(F)F)cc3)c(F)c2)CC1		99.3%		97.2%	viability at 24 h, 100 µM [4]: 102%; level, % of control at 100 µM (RAW264.7 [5]): 62.4%
O=C(O)CC1=C/C(=C/c2ccc(SC(F)(F)F)cc2)c2ccc(F)cc21	104%	99.4%	1.7%		
COc1ccc2c(c1)c(CC(=O)NCCc1cccnc1)c(C)n2C(=O)c1ccc(Cl)cc1	95.6%	135%	100%		
COc1ccc2c(c1)c(CC(=O)O)cn2C(=O)c1ccc(Cl)cc1	97.9%	102%	65.9%		
COc1ccc2c(c1)c(CC(=O)Nc1ccc(Cl)cc1)c(C)n2C(=O)c1ccc(Cl)cc1	92.2%	295%	68.6%		
O=C(O)CC1=C/C(=C/c2ccc(C(F)(F)F)cc2)c2ccc(F)cc21	100%	91%	29.2%		
O=C(O)C1(c2ccc(-c3ccc(F)cc3)c(F)c2)CC1	102%	90.4%	86.4%	102%	
